ChEMBL document CHEMBL2046279, “Trigoflavidols A-C, degraded diterpenoids with antimicrobial activity, from Trigonostemon flavidus” (J Nat Prod, 2012)
pIC50: −log10 of the molar value. Converted amounts (≈) assume the structure as drawn.

Legend:
SW480 = test: Cytotoxicity against human SW480 cells by MTT assay; type: functional, cell-based
HL-60 = test: Cytotoxicity against human HL60 cells by MTT assay; type: functional, cell-based
A549 = test: Cytotoxicity against human A549 cells by MTT assay; type: functional, cell-based
Staphylococcus aureus [1] = test: Antimicrobial activity against Staphylococcus aureus after 18 hrs by two-fold dilution method; type: functional
SMMC-7721 = test: Cytotoxicity against human SMMC7721 cells by MTT assay; type: functional, cell-based
Staphylococcus aureus [2] = test: Antimicrobial activity against 82 isolates of methicillin-resistant Staphylococcus aureus after 18 hrs by two-fold dilution method; type: functional
Staphylococcus aureus [3] = test: Antimicrobial activity against Staphylococcus aureus by agar plate punch assay; type: functional
In short: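 Compounds dissolved in DMSO at 500 μg/mL; 50 μL placed in a 6 mm well punched in MH agar smeared with test organism suspension (1.5 × 10^9 cfu/mL). Read-out is diameter of the inhibition zone.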

MCF7 = test: Cytotoxicity against human MCF7 cells by MTT assay; type: functional, cell-based
Staphylococcus aureus [4] = test: Antimicrobial activity against 8 isolates of methicillin-resistant Staphylococcus aureus after 18 hrs by two-fold dilution method; type: functional

| Compound | pIC50 (SW480) | pIC50 (HL-60) | pIC50 (A549) | MIC (Staphylococcus aureus [1]) [µg/mL] | pIC50 (SMMC-7721) | MIC (Staphylococcus aureus [2]) [µg/mL] | diameter of the inhibition zone (DIZ) (Staphylococcus aureus [3]) [mm] | pIC50 (MCF7) | MIC (Staphylococcus aureus [4]) [µg/mL] |
| --- | --- | --- | --- | --- | --- | --- | --- | --- | --- |
| COC(=O)[C@@]1(O)[C@]2(Oc3cc4c(cc(OC)c5cc(C)c(O)cc54)c(C)c3O2)c2c(cc(OC)c3cc(C)c(O)cc23)[C@@]1(C)O (relative stereo) | 4.80 | 4.68 | 4.70 | 1.56 (≈ 2.55 µM) | 4.67 | 6.25 (≈ 10.2 µM) | >10 | 4.83 | 3.12 (≈ 5.09 µM) |
| Cc1cc2c(cc1O)C1=C(C3=C4C(=CC(=O)c5cc(C)c(O)cc54)C(C)(C)C3=O)C(=O)C(C)(C)C1=CC2=O [NEOBOUTOMANNIN] | < 4.40 | < 4.40 | < 4.40 | > 50 | < 4.40 | – | – | < 4.40 | – |
| COC(=O)[C@@]1(O)[C@@]2(Oc3cc4c(cc(OC)c5cc(C)c(O)cc54)c(C)c3O2)c2c(cc(OC)c3cc(C)c(O)cc23)[C@@]1(C)O [TRIGOFLAVIDOL B] | 4.81 | < 4.40 | 4.77 | 1.56 (≈ 2.55 µM) | 4.71 | 3.12 (≈ 5.09 µM) | >10 | 4.83 | 3.12 (≈ 5.09 µM) |
| COc1cc2c(cc(OC)c3cc(C)c(O)cc32)oc1=O [TRIGOFLAVIDOL C] | < 4.40 | < 4.40 | < 4.40 | > 50 | < 4.40 | – | – | < 4.40 | – |
| COc1cc2c(cc(OC)c3cc(C)c(O)cc32)c(C)c1O [TRIGONOCHINENE E] | 4.69 | 5.43 | 4.68 | > 50 | 4.54 | – | >10 | 4.74 | – |
| CN[C@H](CC(C)C)C(=O)N[C@H]1C(=O)N[C@@H](CC(N)=O)C(=O)N[C@H]2C(=O)N[C@H]3C(=O)N[C@H](C(=O)N[C@H](C(=O)O)c4cc(O)cc(O)c4-c4cc3ccc4O)[C@H](O)c3ccc(c(Cl)c3)Oc3cc2cc(c3O[C@@H]2O[C@H](CO)[C@@H](O)[C@H](O)[C@H]2O[C@H]2C[C@](C)(N)[C@H](O)[C@H](C)O2)Oc2ccc(cc2Cl)[C@H]1O.Cl [VANCOMYCIN HYDROCHLORIDE] | – | – | – | 1.56 | – | 0.78 | – | – | 0.78 |
